Data on two compounds can be found in publication PMC2897717 (Journal of cerebral blood flow and metabolism : official …, 2009).

A short description of series [1]: Multiple-injection. The series is classed as in vivo, rhesus monkey (Macaca mulatta). The method in brief:
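Three labeled/unlabeled radioligand injections were given i.v. in 0.9% NaCl within a session under 3 hours, with no decay correction. The model used K1, k2, fNDkon, koff and Bmax shared across injections, with molar arterial parent plasma as input and a blood-volume term. Levenberg–Marquardt fitting was run per ROI and across regions. Cerebellum was fitted as 1CM [K1,k2] or 2CM [K1,k2,Bmax] with fNDkon and koff fixed from other regions.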

The subject of series [2] is dopamine D2/D3 receptors. As to the kind of experiment: Multiple-injection. The series is classed as in vivo, rhesus monkey (Macaca mulatta).
For series [3] the following is noted: baboon, MI experiments; ref Delforge et al, 1999; cited from earlier work.
Where [4] appears, read: averaged across all brain regions.

In the case of `C=CCN1CCC[C@H]1CNC(=O)c1cc(CCCF)cc(OC)c1OC` [^18F-fallypride, (S)-N-[(1-allyl-2-pyrrolidinyl)methyl]-5 (3-[18F]fluoropropyl) 2,3-dimethoxybenzamide], the “K1, mean” value in series [1] (setting [4]) was found to be 0.48 ± 0.15 mL/cm^3/min. Besides, the “k2, tissue-to-plasma efflux constant, mean” value in series [1] (setting [4]) stood at 0.54 ± 0.10 min⁻¹. Also, in series [1] (from mean K1 and k2), the “ND distribution volume (VND = K1/k2)” value worked out at 0.9 mL/cm^3. Moreover, the “Estimated maximum receptor occupancy, injection 1” value in series [2] (experiment M1a, m1 2.0 nmol) was 13%; in series [2] (experiment M2a, m1 0.7 nmol), 12%. Further, the “Estimated maximum receptor occupancy, injection 2” value in series [2] (experiment M1a, m2 13.1 nmol) is 64%; in series [2] (experiment M2a, m2 10.6 nmol) it was 77%. Besides, the “Estimated maximum receptor occupancy, injection 3” value in series [2] (experiment M1a, m3 100 nmol) is 98%.

With `CCN1CCCC1CNC(=O)c1cc([76Br])cc(OC)c1OC` (stereo not drawn) [^76Br-FLB457], the VND in series [3] was 0.35 mL/cm^3.
